Experimental findings from ChEMBL document CHEMBL1629686, “Substrate selectivity and a novel role in inhibitor discrimination by residue 237 in the KPC-2 beta-lactamase” (Antimicrob Agents Chemother, 2010) are described below.

As usually defined, the kcat/Km is the second-order rate constant that governs catalysis at low substrate concentration. Broadly, the Km is the concentration of substrate that gives half-maximal velocity. The kcat is the number of substrate molecules converted per active site and unit of time at saturation. As a reminder, the Ki is the equilibrium dissociation constant of an inhibitor or competing ligand from its target. Read a low Ki as a stronger hold on the target.

Series [1] concerns Klebsiella pneumoniae. The series can be described thus: Ratio of Kcat/Km for Klebsiella pneumoniae 1534 beta-lactamase KPC-2 T237A mutant by spectrophotometric analysis. In a few lines: (§1)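 Purified KPC-2 variant enzymes (periplasmic lysate from E. coli, preparative isoelectric focusing). Hydrolysis followed by diode-array spectrophotometry in 10 mM PBS, pH 7.4, room temperature. Enzyme at 10 nM with substrate in molar excess for pseudo-first-order conditions. Vmax and Km came from a nonlinear least-squares Michaelis-Menten fit.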

The test system of series [2] is Klebsiella pneumoniae. The experiment in a line: Activity of Klebsiella pneumoniae 1534 beta-lactamase KPC-2 T237E mutant by spectrophotometric analysis. In short, it runs like this: as §1
Series [3] deals with Klebsiella pneumoniae. The series can be described thus: Activity of Klebsiella pneumoniae 1534 beta-lactamase KPC-2 T237S mutant by spectrophotometric analysis. In a few lines: as §1
The test system of series [4] is Klebsiella pneumoniae. The series can be described thus: Ratio of Kcat/Km for Klebsiella pneumoniae 1534 beta-lactamase KPC-2 T237E mutant by spectrophotometric analysis. In a few lines:
as §1

Series [5] concerns Klebsiella pneumoniae. The experiment in a line: Selectivity index, Ratio of Kcat/Km for Klebsiella pneumoniae 1534 beta-lactamase KPC-2 T237S mutant to ratio of Kcat/Km for Klebsiella pneumoniae 1534 beta-lactamase KPC-2 by spectrophotometric analysis. In a few lines: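 Kinetics used purified enzymes in 10 mM PBS, pH 7.4, room temperature, with 10 nM enzyme and substrate in excess. Km and Vmax came from a Michaelis-Menten fit. kcat/Km of the variant was compared with wild type as ΔΔG = −RT ln of the kcat/Km ratio.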

For series [6], the system named is Klebsiella pneumoniae. The experiment in a line: Activity of Klebsiella pneumoniae 1534 beta-lactamase KPC-2 T237A mutant by spectrophotometric analysis. In a few lines:
as §1

In series [7] the test system is Klebsiella pneumoniae. The experiment in a line: Ratio of Kcat/Km for Klebsiella pneumoniae 1534 beta-lactamase KPC-2 T237S mutant by spectrophotometric analysis. In short, it runs like this:
as §1

Series [8] in a line: Inhibition of Klebsiella pneumoniae 1534 beta-lactamase KPC-2 T237S mutant by competitive assay. In a few lines: (§2)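 Direct competition assay at steady state with purified enzyme at 10 nM. Inhibitor was varied from 5 μM to 5 mM, with nitrocefin 100 μM final as reporter substrate. 1/v0 was plotted against [I], and Ki(observed) was taken as y-intercept divided by slope. This was corrected by 1 + [S]/Km(nitrocefin).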

The nature of series [9]: Inhibition of Klebsiella pneumoniae 1534 beta-lactamase KPC-2 T237A mutant by competitive assay. In short, it runs like this:
as §2

The subject of series [10] is Klebsiella pneumoniae. The experiment in a line: Ratio of Ki for Klebsiella pneumoniae 1534 beta-lactamase KPC-2 T237A mutant to Ki for wild type Klebsiella pneumoniae beta-lactamase KPC-2 by competitive assay.
For series [11], the system named is Klebsiella pneumoniae. The experiment in a line: Ratio of Ki for Klebsiella pneumoniae 1534 beta-lactamase KPC-2 T237S mutant to Ki for Klebsiella pneumoniae wild type beta-lactamase KPC-2 by competitive assay. In a few lines:
as §2

Substrate in series [12]: CCN1CCN(C(=O)N[C@@H](C(=O)N[C@@H]2C(=O)N3[C@@H]2SC(C)(C)[C@@H]3C(=O)O)c2ccccc2)C(=O)C1=O
The experiment in a line: (§3) Ratio of Kcat/Km for Klebsiella pneumoniae 1534 beta-lactamase KPC-2 by spectrophotometric analysis. In short, it runs like this:
(§4)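 Purified KPC-2 was expressed in E. coli (DH10B or IPTG-induced Origami2 DE3 pLys), released by periplasmic lysis, and purified by preparative isoelectric focusing. It was assayed at 10 nM in 10 mM PBS pH 7.4 at room temperature, with substrate in molar excess for pseudo-first-order conditions. Hydrolysis was read on a diode-array spectrophotometer, and Vmax and Km came from nonlinear least-squares Michaelis-Menten fits.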

Substrate in series [13]: C[C@@H](O)[C@H]1C(=O)N2C(C(=O)O)=C(SCCNC=N)C[C@H]12
The description is as §3. In short, it runs like this: as §4

Substrate in series [14]: O=C(Cc1cccs1)N[C@@H]1C(=O)N2C(C(=O)O)=C(/C=C/c3ccc([N+](=O)[O-])cc3[N+](=O)[O-])CS[C@H]12
Described as §3. In a few lines:
as §4

Substrate in series [15]: CC(=O)OCC1=C(C(=O)O)N2C(=O)[C@@H](NC(=O)Cc3cccs3)[C@H]2SC1
Described as §3. In short, it runs like this: as §4

Substrate in series [16]: CO/N=C(\C(=O)N[C@@H]1C(=O)N2C(C(=O)O)=C(COC(C)=O)CS[C@H]12)c1csc(N)n1
Described as §3. In a few lines: as §4

Substrate in series [17]: CCN1CCN(C(=O)N[C@@H](C(=O)N[C@@H]2C(=O)N3[C@@H]2SC(C)(C)[C@@H]3C(=O)O)c2ccccc2)C(=O)C1=O
The series can be described thus: (§5) Activity of Klebsiella pneumoniae 1534 beta-lactamase KPC-2 by spectrophotometric analysis. In short, it runs like this:
as §4

Substrate in series [18]: C[C@@H](O)[C@H]1C(=O)N2C(C(=O)O)=C(SCCNC=N)C[C@H]12
The description is as §5. In short, it runs like this:
as §4

Substrate in series [19]: O=C(Cc1cccs1)N[C@@H]1C(=O)N2C(C(=O)O)=C(/C=C/c3ccc([N+](=O)[O-])cc3[N+](=O)[O-])CS[C@H]12
Described as §5. In short, it runs like this: as §4

Substrate in series [20]: CC(=O)OCC1=C(C(=O)O)N2C(=O)[C@@H](NC(=O)Cc3cccs3)[C@H]2SC1
The description is as §5. In short, it runs like this:
as §4

Substrate in series [21]: CO/N=C(\C(=O)N[C@@H]1C(=O)N2C(C(=O)O)=C(COC(C)=O)CS[C@H]12)c1csc(N)n1
The series is described as §5. In short, it runs like this: as §4

For the molecule `O=C(Cc1cccs1)N[C@@H]1C(=O)N2C(C(=O)O)=C(/C=C/c3ccc([N+](=O)[O-])cc3[N+](=O)[O-])CS[C@H]12`, the kcat/Km with Klebsiella pneumoniae [1] came to 1.3e+07 M⁻¹ s⁻¹; with Klebsiella pneumoniae [4], 600000 M⁻¹ s⁻¹; in the series on Klebsiella pneumoniae [7], 1e+07 M⁻¹ s⁻¹. Besides, the figures for the Km in the series with Klebsiella pneumoniae [2], in the series with Klebsiella pneumoniae [3] and with Klebsiella pneumoniae [6] were 167 µM, 5 µM and 15 µM, respectively. Further, the turnover number (kcat) in the series on Klebsiella pneumoniae [2] amounted to 92 s⁻¹; in the series on Klebsiella pneumoniae [3], 50 s⁻¹; in the series with Klebsiella pneumoniae [6], 191 s⁻¹. For the same molecule, in the series on Klebsiella pneumoniae [5], the fold change (FC) came to 2.7.

For the molecule `C[C@]1(Cn2ccnn2)[C@H](C(=O)O)N2C(=O)C[C@H]2S1(=O)=O` [TAZOBACTAM], the values for the Ki in [8] and in series [9] were 53 µM and 174 µM, respectively. The fold change (FC) was 2.2 in the series with Klebsiella pneumoniae [10] and 1.7 in the series with Klebsiella pneumoniae [11].

B1: Carbapenem-hydrolyzing beta-lactamase KPC (Klebsiella pneumoniae), Q9F663 (protein)
chain: MSLYRRLVLLSCLSWPLAGFSATALTNLVAEPFAKLEQDFGGSIGVYAMDTGSGATVSYRAEERFPLCSSFKGFLAAAVLARSQQQAGLLDTPIRYGKNALVPWSPISEKYLTTGMTVAELSAAAVQYSDNAAANLLLKELGGPAGLTAFMRSIGDTTFRLDRWELELNSAIPGDARDTSSPRAVTESLQKLTLGSALAAPQRQQFVDWLKGNTTGNHRIRAAVPADWAVGDKTGTCGVYGTANDYAVVWPTGRAPIVLAVYTRAPNKDDKHSEAVIAAAARLALEGLGVNGQ
Consider B1, for which the kcat/Km is 3.4e+06 M⁻¹ s⁻¹ in series [12]; 1e+06 M⁻¹ s⁻¹ in series [13]; 8.7e+06 M⁻¹ s⁻¹ in [14]; 3.1e+06 M⁻¹ s⁻¹ in [15]; 700000 M⁻¹ s⁻¹ in [16]. Also, the Km in series [17] is 15 µM; in series [18], 19 µM; in series [19] it was 6 µM; in [20], 14 µM; in series [21], 207 µM. The kcat in series [17] is 51 s⁻¹; in series [18] it was 19 s⁻¹; in series [19], 52 s⁻¹; in [20], 44 s⁻¹; in [21], 142 s⁻¹.
